Reference: ChEMBL document CHEMBL1142269, “Imidazo[4,5-c]quinolines as inhibitors of the PI3K/PKB-pathway” (Bioorg Med Chem Lett, 2008)

Assays:
[1] = molecular target: Phosphatidylinositol 4,5-bisphosphate 3-kinase catalytic subunit gamma isoform (Homo sapiens, UniProt P48736); assay: Inhibition of PI3K p110gamma
[2] = molecular target: Phosphatidylinositol 4,5-bisphosphate 3-kinase catalytic subunit beta isoform (Homo sapiens, UniProt P42338); assay: Inhibition of PI3K p110beta
[3] = molecular target: Phosphatidylinositol 4,5-bisphosphate 3-kinase catalytic subunit alpha isoform (Homo sapiens, UniProt P42336); assay: Inhibition of PI3K p110alpha
Chain of Phosphatidylinositol 4,5-bisphosphate 3-kinase catalytic subunit alpha isoform (P42336 whole entry, canonical isoform): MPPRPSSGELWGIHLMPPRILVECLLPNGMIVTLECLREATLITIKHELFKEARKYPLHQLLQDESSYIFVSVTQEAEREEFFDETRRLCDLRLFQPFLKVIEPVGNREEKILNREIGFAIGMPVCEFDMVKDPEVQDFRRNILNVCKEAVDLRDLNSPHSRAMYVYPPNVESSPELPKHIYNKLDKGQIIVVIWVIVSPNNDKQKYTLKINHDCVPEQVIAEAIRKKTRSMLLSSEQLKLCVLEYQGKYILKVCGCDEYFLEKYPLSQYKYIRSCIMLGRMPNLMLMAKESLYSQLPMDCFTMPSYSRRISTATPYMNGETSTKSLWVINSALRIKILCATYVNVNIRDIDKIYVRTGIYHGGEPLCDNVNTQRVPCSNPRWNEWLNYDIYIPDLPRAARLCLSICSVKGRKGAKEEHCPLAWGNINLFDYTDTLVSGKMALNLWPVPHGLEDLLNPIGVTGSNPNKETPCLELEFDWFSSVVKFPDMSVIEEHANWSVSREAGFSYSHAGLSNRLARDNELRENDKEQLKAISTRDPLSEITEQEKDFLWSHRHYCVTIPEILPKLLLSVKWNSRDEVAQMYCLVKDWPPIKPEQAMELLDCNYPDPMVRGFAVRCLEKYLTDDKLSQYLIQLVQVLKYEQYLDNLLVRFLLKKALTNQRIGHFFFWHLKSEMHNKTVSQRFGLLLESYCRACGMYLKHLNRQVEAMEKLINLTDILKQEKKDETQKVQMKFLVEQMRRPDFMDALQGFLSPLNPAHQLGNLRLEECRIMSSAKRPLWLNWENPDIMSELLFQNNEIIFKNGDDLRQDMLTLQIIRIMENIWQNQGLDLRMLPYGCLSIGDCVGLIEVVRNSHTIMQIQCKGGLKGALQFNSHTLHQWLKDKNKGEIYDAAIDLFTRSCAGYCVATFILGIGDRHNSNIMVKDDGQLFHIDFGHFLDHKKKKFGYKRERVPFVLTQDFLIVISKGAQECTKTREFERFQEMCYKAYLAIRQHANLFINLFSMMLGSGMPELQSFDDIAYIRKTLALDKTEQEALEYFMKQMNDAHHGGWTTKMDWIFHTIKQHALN

[4] = molecular target: T1, Phosphatidylinositol 4,5-bisphosphate 3-kinase catalytic subunit delta isoform (Homo sapiens, UniProt O00329); assay: Inhibition of PI3K p110delta
T1 sequence (O00329 whole entry): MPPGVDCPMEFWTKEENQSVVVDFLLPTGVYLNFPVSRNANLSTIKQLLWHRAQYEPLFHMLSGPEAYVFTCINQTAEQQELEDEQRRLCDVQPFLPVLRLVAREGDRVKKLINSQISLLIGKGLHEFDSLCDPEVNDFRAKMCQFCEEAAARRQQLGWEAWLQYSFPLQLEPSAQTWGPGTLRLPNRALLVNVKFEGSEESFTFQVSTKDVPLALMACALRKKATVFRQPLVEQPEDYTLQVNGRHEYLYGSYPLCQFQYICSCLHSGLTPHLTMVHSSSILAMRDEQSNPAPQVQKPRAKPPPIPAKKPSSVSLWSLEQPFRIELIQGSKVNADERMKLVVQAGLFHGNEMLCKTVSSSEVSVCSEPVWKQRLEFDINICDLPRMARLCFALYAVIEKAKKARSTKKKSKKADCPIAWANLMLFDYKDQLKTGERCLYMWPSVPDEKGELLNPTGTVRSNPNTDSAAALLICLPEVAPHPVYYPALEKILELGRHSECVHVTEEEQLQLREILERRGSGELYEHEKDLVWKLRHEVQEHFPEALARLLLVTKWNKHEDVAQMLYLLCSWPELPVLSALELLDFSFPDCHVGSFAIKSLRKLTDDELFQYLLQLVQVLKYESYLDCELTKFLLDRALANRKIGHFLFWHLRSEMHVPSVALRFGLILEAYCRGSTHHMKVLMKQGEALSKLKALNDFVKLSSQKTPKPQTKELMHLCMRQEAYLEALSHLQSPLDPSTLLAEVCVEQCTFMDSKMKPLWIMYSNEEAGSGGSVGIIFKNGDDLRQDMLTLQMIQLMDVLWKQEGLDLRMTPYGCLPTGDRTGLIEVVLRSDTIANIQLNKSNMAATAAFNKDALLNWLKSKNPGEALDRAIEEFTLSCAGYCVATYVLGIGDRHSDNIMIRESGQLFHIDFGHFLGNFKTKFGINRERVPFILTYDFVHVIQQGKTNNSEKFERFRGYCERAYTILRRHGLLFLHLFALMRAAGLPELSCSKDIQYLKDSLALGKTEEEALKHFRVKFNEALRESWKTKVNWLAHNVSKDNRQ

[5] = molecular target: T2, 3-phosphoinositide-dependent protein kinase 1 (Homo sapiens, UniProt O15530); assay: Inhibition of PDK1
T2 sequence (O15530 whole entry): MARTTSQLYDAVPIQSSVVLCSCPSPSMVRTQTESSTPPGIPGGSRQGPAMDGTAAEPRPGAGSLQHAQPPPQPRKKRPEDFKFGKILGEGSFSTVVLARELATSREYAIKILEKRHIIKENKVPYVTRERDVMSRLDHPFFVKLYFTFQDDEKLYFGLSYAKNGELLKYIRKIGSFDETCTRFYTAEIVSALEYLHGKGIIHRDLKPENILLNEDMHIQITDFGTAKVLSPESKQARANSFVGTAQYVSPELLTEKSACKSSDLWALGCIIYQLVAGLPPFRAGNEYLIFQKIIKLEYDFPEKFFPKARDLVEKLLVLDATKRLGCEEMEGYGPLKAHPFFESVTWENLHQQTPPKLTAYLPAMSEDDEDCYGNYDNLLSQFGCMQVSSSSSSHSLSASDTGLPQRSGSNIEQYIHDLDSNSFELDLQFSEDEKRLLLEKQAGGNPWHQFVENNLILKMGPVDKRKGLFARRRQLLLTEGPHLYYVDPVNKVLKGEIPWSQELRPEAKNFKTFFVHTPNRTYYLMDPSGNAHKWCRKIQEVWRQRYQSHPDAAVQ
Summary of the method: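 Biochemical PDK1 enzymatic activity assay at 10 µM ATP; IC50 determined.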

[6] = Antiproliferative activity against human U87MG cells; type: functional, cell-based, U-87MG ATCC; conditions: U-87 MG
Summary of the method: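 Antiproliferation run in vitro on U87MG cells; potency expressed as EC50.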

[7] = Antitumor activity in mouse bearing human PC3M tumor assessed as reduction of tumor growth at 50 mg/kg, po bid after 27 days; type: functional, PC-3M; set-up: scale not given: the % may be the effect or the level left
Summary of the method: (§1)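 PC3M tumour-bearing mice, oral dosing twice per day at 50 or 60 mg/kg in NMP/PEG300 vehicle. T/C taken on day 27 as mean difference of treated group over mean difference of vehicle control, ×100. Significance by one-way ANOVA followed by post hoc Dunnett's test versus control.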

[8] = Antitumor activity in mouse bearing human PC3M tumor assessed as reduction of tumor growth at 60 mg/kg, po bid after 27 days; type: functional, PC-3M; set-up: scale not given: the % may be the effect or the level left; summary of the method: as §1
[9] = molecular target: RAC-alpha serine/threonine-protein kinase (Homo sapiens) (UniProt P31749); assay: Inhibition of PKB at 10 uM
Chain of RAC-alpha serine/threonine-protein kinase (Homo sapiens) (P31749 whole entry): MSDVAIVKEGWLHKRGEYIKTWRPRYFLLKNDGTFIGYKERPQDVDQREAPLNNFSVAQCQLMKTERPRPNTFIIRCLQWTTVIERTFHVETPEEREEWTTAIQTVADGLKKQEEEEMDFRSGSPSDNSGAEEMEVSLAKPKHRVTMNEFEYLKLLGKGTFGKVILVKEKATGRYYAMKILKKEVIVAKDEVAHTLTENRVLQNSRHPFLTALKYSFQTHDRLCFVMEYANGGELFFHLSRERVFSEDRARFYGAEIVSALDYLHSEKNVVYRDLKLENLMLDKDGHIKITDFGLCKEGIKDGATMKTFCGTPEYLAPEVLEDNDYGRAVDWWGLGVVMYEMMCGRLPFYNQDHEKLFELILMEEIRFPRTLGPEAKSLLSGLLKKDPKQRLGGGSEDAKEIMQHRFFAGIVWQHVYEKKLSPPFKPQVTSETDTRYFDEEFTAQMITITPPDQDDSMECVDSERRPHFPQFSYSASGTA

[10] = Inhibition of PKA at 10 uM
[11] = Antitumor activity in athymic mouse bearing human PC3M tumor assessed as reduction of tumor growth at 50 mg/kg, po bid after 15 days; type: functional, PC-3M; set-up: scale not given: the % may be the effect or the level left
Summary of the method: (§2)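 PC3M tumour-bearing mice, compound formulated in NMP/PEG300, given orally twice per day at 50 or 75 mg/kg. Tumour volume read on day 15. T/C = mean difference of treated group ÷ mean difference of vehicle-treated control group × 100.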

[12] = Antitumor activity in athymic mouse bearing human PC3M tumor assessed as reduction of tumor growth at 75 mg/kg, po bid after 15 days; type: functional, PC-3M; set-up: scale not given: the % may be the effect or the level left; summary of the method: as §2

Chain of Phosphatidylinositol 4,5-bisphosphate 3-kinase catalytic subunit beta isoform (P42338 whole entry, canonical isoform): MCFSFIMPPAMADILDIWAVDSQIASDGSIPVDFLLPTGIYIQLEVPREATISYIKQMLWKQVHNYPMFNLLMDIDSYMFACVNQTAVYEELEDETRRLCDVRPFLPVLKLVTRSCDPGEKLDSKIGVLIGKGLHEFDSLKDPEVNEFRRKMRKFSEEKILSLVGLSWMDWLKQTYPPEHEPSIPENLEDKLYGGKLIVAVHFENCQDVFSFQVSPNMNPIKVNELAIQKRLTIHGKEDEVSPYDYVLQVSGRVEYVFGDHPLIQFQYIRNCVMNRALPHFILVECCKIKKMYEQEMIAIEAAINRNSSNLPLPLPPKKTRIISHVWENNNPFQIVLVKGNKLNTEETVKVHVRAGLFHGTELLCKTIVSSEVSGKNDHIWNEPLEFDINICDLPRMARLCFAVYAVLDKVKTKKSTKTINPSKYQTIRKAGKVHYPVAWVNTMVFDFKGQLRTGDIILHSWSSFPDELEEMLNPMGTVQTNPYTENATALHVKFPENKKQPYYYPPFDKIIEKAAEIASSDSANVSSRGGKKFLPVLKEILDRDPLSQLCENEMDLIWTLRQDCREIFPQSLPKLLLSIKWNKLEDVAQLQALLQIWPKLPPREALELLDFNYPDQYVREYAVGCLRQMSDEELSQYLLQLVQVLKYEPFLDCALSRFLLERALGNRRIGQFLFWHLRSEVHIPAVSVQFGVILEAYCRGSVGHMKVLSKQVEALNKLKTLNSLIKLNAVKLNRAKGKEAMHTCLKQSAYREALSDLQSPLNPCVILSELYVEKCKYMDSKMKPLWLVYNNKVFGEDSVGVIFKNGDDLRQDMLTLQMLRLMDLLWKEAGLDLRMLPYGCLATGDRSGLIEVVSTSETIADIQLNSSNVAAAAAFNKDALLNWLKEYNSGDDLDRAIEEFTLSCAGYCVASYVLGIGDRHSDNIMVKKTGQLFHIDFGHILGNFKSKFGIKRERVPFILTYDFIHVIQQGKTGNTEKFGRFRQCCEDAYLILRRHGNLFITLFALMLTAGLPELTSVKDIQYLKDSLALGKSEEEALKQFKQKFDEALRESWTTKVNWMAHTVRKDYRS
Chain of Phosphatidylinositol 4,5-bisphosphate 3-kinase catalytic subunit gamma isoform (P48736 whole entry, canonical isoform): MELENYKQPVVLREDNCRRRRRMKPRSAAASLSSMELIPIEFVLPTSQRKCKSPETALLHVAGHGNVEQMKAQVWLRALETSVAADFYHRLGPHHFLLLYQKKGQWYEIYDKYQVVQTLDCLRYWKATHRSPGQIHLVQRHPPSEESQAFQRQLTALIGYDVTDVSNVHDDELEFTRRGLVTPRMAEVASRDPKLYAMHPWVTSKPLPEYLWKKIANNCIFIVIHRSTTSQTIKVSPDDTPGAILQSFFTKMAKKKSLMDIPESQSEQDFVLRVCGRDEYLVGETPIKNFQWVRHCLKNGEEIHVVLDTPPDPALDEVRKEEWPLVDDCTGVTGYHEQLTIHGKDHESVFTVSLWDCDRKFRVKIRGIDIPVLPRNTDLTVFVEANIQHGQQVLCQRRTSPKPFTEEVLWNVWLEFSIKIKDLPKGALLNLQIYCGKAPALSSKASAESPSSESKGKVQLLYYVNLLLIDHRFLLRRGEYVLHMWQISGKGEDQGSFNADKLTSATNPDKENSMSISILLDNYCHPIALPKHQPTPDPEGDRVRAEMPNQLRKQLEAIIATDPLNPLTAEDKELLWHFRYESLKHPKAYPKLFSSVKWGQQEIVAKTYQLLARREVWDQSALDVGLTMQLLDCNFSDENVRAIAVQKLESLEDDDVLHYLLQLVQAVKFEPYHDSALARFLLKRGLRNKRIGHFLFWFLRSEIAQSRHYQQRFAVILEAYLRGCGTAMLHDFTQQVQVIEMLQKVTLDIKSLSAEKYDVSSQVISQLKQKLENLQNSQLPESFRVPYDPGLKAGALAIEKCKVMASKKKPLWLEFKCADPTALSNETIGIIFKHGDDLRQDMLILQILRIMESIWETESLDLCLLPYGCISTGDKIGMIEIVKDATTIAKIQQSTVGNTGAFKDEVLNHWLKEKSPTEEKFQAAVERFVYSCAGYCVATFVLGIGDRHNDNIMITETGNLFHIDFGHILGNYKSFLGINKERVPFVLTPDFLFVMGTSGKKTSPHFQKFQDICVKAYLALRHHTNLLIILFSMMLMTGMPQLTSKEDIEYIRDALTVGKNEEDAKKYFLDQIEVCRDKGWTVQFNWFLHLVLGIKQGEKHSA

| Compound | IC50 [1] [nM] | IC50 [2] [nM] | IC50 [3] [nM] | IC50 [4] [nM] | IC50 [5] [nM] | EC50 [6] [nM] | Activity [7] [%] | Activity [8] [%] | inhibition [9] [%] | inhibition [10] [%] | Activity [11] [%] | Activity [12] [%] |
| --- | --- | --- | --- | --- | --- | --- | --- | --- | --- | --- | --- | --- |
| Cn1c(=O)n(-c2ccc(C(C)(C)C#N)cc2)c2c3cc(C#Cc4cccnc4)ccc3ncc21 | 382 | 2340 | 72 | 201 | > 25000 | 13 | 31 | 9 |  |  |  |  |
| N#CCc1ccc(-n2cnc3cnc4ccc(C#Cc5cccnc5)cc4c32)cc1 | 67 | 432 | 64 | 98 | 34 | 416 |  |  | 0 | 24 |  |  |
| Cc1nc2cnc3ccc(C#Cc4cccnc4)cc3c2n1-c1ccc(C(C)C#N)cc1 (stereo not given) | 117 | 446 | 56 | 35 | 245 | 143 |  |  |  |  | 85 | 50 |
| CC(C)(C#N)c1ccc(-n2cnc3cnc4ccc(C#Cc5cccnc5)cc4c32)cc1 |  |  |  |  | 150 | 446 |  |  |  |  |  |  |
| Cc1nc2cnc3ccc(C#Cc4cccnc4)cc3c2n1-c1ccc(CC#N)cc1 |  |  |  |  | 110 | 275 |  |  |  |  |  |  |
| CCc1nc2cnc3ccc(C#Cc4cccnc4)cc3c2n1-c1ccc(CC#N)cc1 |  |  |  |  | 327 | 400 |  |  |  |  |  |  |
